Data set [1] is described as follows: folding enthalpy; higher = less favourable; fluorescence melt of hairpins on a sequencing array, two-state fit. The settings on record: sodium 0.088 M. An outline of the steps:
(§1)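 In 50 mM Na-HEPES pH 8.0 containing 25 mM NaCl, hairpins from the library on a sequenced MiSeq flow cell were imaged for Cy3 fluorescence at 2.5 °C steps up to 60 °C, with Cy3 and quencher oligos annealed. After normalisation to pre-quench Cy3 and to control constructs, two-state fits with bootstrapping gave melting temperature and folding enthalpy. Four replicates were combined by inverse-variance weighting, and fitted temperatures were shifted up by 9.35 °C to match UV melts.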

A short description of data set [2]: melting temperature; fluorescence melt of hairpins on a sequencing array, two-state fit, raised by 9.35 °C to match UV melts. The settings on record: sodium 0.088 M. An outline of the steps: as §1

As to GCGTAGTTACGC ((((....)))), the folding enthalpy in data set [1] was -22.4 kcal/mol. The Tm in data set [2] worked out at 54.4 °C.

With GCGTATAACGC ((((...)))), the folding enthalpy in data set [1] was -21 kcal/mol. In data set [2], the Tm was 56.4 °C.

For GCGTATACACGC ((((....)))), the folding enthalpy in data set [1] is -22.8 kcal/mol. Also, in data set [2], the Tm was 53.6 °C.

With GCGTATATACGC ((((....)))), the folding enthalpy in data set [1] was -27.1 kcal/mol. Also, in data set [2], the Tm was 55 °C.

For GCGTATCAACGC ((((....)))), the folding enthalpy in data set [1] was -25.6 kcal/mol. Also, the Tm in data set [2] was found to be 53.9 °C.

Consider GCGTATGAACGC ((((....)))), for which, in data set [1], the folding enthalpy was -18.9 kcal/mol. For the same sequence, in data set [2], the Tm is 52 °C.

For GCGTATGACGC ((((...)))), the folding enthalpy in data set [1] is -17.5 kcal/mol. Besides, in data set [2], the Tm turned out to be 54 °C.

Take GCGTATGGAAACACACGC ((((.((....)).)))): the folding enthalpy in data set [1] was -29 kcal/mol. Besides, the Tm in data set [2] came to 46.3 °C.

Turning to GCGTATGGAAACGTATGC ((.((.(....).)).)), in data set [1], the folding enthalpy was -26.1 kcal/mol. Moreover, in data set [2], the Tm is 34.8 °C.

For the sequence GCGTATTGACGC ((((....)))), the folding enthalpy in data set [1] was -13.1 kcal/mol. Besides, the Tm in data set [2] is 52.9 °C.

Regarding GCGTCAAACGC ((((...)))), in data set [1], the folding enthalpy was -16.7 kcal/mol. The Tm in data set [2] is 50.8 °C.

Take GCGTCAATACGC ((((....)))): the folding enthalpy in data set [1] was -22.8 kcal/mol. The Tm in data set [2] was 51.4 °C.

In the case of GCGTCACAACGC ((((....)))), in data set [1], the folding enthalpy was -27.2 kcal/mol. Further, the Tm in data set [2] stood at 55.2 °C.

For GCGTCACACGC ((((...)))), the folding enthalpy in data set [1] is -23.6 kcal/mol. Moreover, the Tm in data set [2] is 56.2 °C.

For GCGTCACGAAAGTGTCGC (((.(((....))).))), the folding enthalpy in data set [1] was -42.4 kcal/mol. The Tm in data set [2] was determined as 63.4 °C.

In the case of GCGTCAGGAAACTGACAC (.(((((....))))).), the folding enthalpy in data set [1] is -13.1 kcal/mol. For the same sequence, the Tm in data set [2] worked out at 43.3 °C.

As for GCGTCAGTACGC ((((....)))), in data set [1], the folding enthalpy was -20.1 kcal/mol. Further, in data set [2], the Tm amounted to 51.1 °C.

For the sequence GCGTCATACGC ((((...)))), the folding enthalpy in data set [1] was -20.1 kcal/mol. Besides, the Tm in data set [2] turned out to be 62.7 °C.

Take GCGTCATGACGC ((((....)))): the folding enthalpy in data set [1] was -30.9 kcal/mol. Besides, the Tm in data set [2] was 61.9 °C.

Consider GCGTCCCCACGC ((((....)))), for which the folding enthalpy in data set [1] is -21 kcal/mol. Moreover, in data set [2], the Tm was found to be 51.1 °C.

For GCGTCCCGACGC ((((....)))), the folding enthalpy in data set [1] was -23.3 kcal/mol. In data set [2], the Tm is 61 °C.

Consider GCGTCCGAAAGGACCCGC ((((((....)))..))), for which, in data set [1], the folding enthalpy was -11.4 kcal/mol. Besides, the Tm in data set [2] came to 44.4 °C.

With GCGTCCGAAAGGACTCGC ((((((....)))..))), the folding enthalpy in data set [1] was -12.3 kcal/mol. Further, the Tm in data set [2] came out at 51 °C.

Take GCGTCCGCACGC ((((....)))): in data set [1], the folding enthalpy was -17.2 kcal/mol. In addition, the Tm in data set [2] is 52.8 °C.

On to GCGTCCGTACGC ((((....)))), for which the folding enthalpy in data set [1] is -26.8 kcal/mol. In addition, the Tm in data set [2] was determined as 52.3 °C.

With GCGTCGCCGAAAGGCCGC (((..(((....)))))), in data set [1], the folding enthalpy was -19.3 kcal/mol. Also, in data set [2], the Tm was determined as 57.1 °C.

For the sequence GCGTCGCGAAAGCCATGC ((.(.((....)).).)), the folding enthalpy in data set [1] is -16.2 kcal/mol. The Tm in data set [2] amounted to 41.5 °C.

Consider GCGTCGCGAAAGCGCAGC ((..(((....)))..)), for which the folding enthalpy in data set [1] is -19.9 kcal/mol. Also, the Tm in data set [2] was found to be 57.5 °C.

On to GCGTCGCGAAAGCGCTGC ((..(((....)))..)), for which the folding enthalpy in data set [1] is -16.3 kcal/mol. Besides, in data set [2], the Tm was 50.2 °C.

As to GCGTCGCGAAAGCGGGGC ((..(((....)))..)), the folding enthalpy in data set [1] was -29 kcal/mol. The Tm in data set [2] amounted to 67.4 °C.

As to GCGTCGCGAAAGCTCCGC (((..((....))..))), the folding enthalpy in data set [1] was -21.1 kcal/mol. Moreover, the Tm in data set [2] was found to be 46.8 °C.

For GCGTCGCGAAAGCTTCGC (((..((....))..))), the folding enthalpy in data set [1] is -19.7 kcal/mol. For the same sequence, in data set [2], the Tm came to 53.5 °C.

With GCGTCGGGAAACCGGTGC ((..(((....)))..)), the folding enthalpy in data set [1] is -21.2 kcal/mol. Moreover, the Tm in data set [2] turned out to be 48.7 °C.

Take GCGTCGGGACGC ((((....)))): the folding enthalpy in data set [1] was -20.2 kcal/mol. The Tm in data set [2] is 66 °C.

Take GCGTCGGTACGC ((((....)))): the folding enthalpy in data set [1] is -19.3 kcal/mol. Moreover, in data set [2], the Tm is 52.8 °C.

With GCGTCGTGACGC ((((....)))), the folding enthalpy in data set [1] is -22.7 kcal/mol. Also, the Tm in data set [2] is 68.4 °C.

On to GCGTCTAAACGC ((((....)))), for which, in data set [1], the folding enthalpy is -23 kcal/mol. Further, the Tm in data set [2] is 54.4 °C.

GCGTCTCCACGC ((((....)))): the folding enthalpy in data set [1] is -21.4 kcal/mol. For the same sequence, in data set [2], the Tm is 52 °C.

Consider GCGTCTGAACGC ((((....)))), for which the folding enthalpy in data set [1] is -25.2 kcal/mol. In addition, in data set [2], the Tm came to 54 °C.

(Values after the array DNA melting data of Ke et al. (doi:10.1101/2024.01.08.574731).)
